Assay results pooled from the literature.
Protocols differ between the studies behind these lines.
CDK4: Cyclin-dependent kinase 4 (CDK4, Homo sapiens, UniProt P11802)
CDK4 with cyclin D1: Cyclin-dependent kinase 4, with cyclin D1 (CDK4, Homo sapiens, UniProt P11802)
CDK4 with cyclin D3: Cyclin-dependent kinase 4, with cyclin D3 (CDK4, Homo sapiens, UniProt P11802)

O=C(NCCCN1CCOCC1)c1ccc(Nc2nccc(-c3cc4ccccc4s3)n2)cc1 — remaining binding (CDK4; binding, competition with immobilised ligand; 1 µM): 55%
C[C@@H](c1ccc(-n2cnc3c(N)ncnc32)cc1)N1CCc2nn(C)c(Cc3ccccc3)c2C1=O — remaining binding (CDK4 with cyclin D1; binding, competition with immobilised ligand; 0.1 µM): 73%
CNC(=O)[C@@H]1CC[C@@H](n2c(-c3ccc4cnccc4c3)nc3ccc(C(=O)NCc4cccc(C(N)=O)c4)cc32)C1 — remaining binding (CDK4 with cyclin D3; binding, competition with immobilised ligand; 1 µM): 100%
O=C(Nc1c[nH]nc1C(=O)NC1CCNCC1)c1cc(F)cc(F)c1 — remaining binding (CDK4 with cyclin D3; binding, competition with immobilised ligand; 1 µM): 98%
COc1ncc2cc3ccccc3nc2c1C#N — remaining binding (CDK4 with cyclin D1; cell-free assay, competition with immobilised ligand; 5 µM): 82%
O=C(NCCCN1CCOCC1)c1ccc(Nc2ncc(Cl)c(-c3ccc(Cl)s3)n2)cc1 — remaining binding (CDK4 with cyclin D3; binding, competition with immobilised ligand; 1 µM): 8.4%
FC(F)(F)Oc1cccc(-c2cnc3ccc(-c4ccncc4)nn23)c1 — remaining binding (CDK4 with cyclin D3; cell-free assay, competition with immobilised ligand; 5 µM): 57%
O=C(c1ccc(Nc2ncc(Cl)c(-c3ccc(Cl)s3)n2)cc1)N1CCC(N2CCCC2)CC1 — remaining binding (CDK4 with cyclin D1; binding, competition with immobilised ligand; 1 µM): 0.1%
CC1CCCN1c1nccc(-c2cnn3ncccc23)n1 (stereo not shown) — remaining binding (CDK4 with cyclin D3; binding; 1 µM): 100%
C=CC(=O)N1CCC(C(=O)NCC(=O)N2CCN(c3nc(-c4cnc(N)nc4C(F)F)nc(N4CCOCC4)n3)CC2)CC1 — remaining binding (CDK4 with cyclin D3; binding, competition with immobilised ligand; 1 µM): 100%
CN(c1nccc(-c2cnn3ncccc23)n1)C1CC1 — remaining binding (CDK4 with cyclin D3; binding; 1 µM): 100%
c1cncc(-c2cccc(Nc3nccc(NC4CCCCC4)n3)c2)c1 — remaining binding (CDK4 with cyclin D1; binding, competition with immobilised ligand; 10 µM): 100%
FC(F)(F)c1ccc2c(c1)nc(-c1cccnc1)n2C1CC1 — remaining binding (CDK4 with cyclin D1; cell-free assay, competition with immobilised ligand; 1 µM): 100%
Cc1cnn2ncc(-c3ccnc(N(C)C)n3)c2c1 — remaining binding (CDK4 with cyclin D1; binding; 1 µM): 84%
CN(C)CC#Cc1ccc(OCCCc2sc(N3CCc4cccc(C(=O)Nc5nc6ccccc6s5)c4C3)nc2C(=O)O)c(F)c1 — remaining binding (CDK4; cell-free assay, competition with immobilised ligand; 1 µM): 100%
Cc1cnc(Nc2ccc(C(=O)N3CCC(N4CCCC4)CC3)cc2)nc1-c1cc2ccccc2s1 — remaining binding (CDK4; binding, competition with immobilised ligand; 1 µM): 40%
O=C(O)c1cc(-c2ccc(C3CCNCC3)cc2)c2ccc(-c3ccc(C(F)(F)F)cc3)cc2c1 — remaining binding (CDK4 with cyclin D3; cell-free assay, competition with immobilised ligand; 1 µM): 100%
CCN1CCN(Cc2ccc(C(=O)Nc3ccc(C)c(Oc4ccc5c(c4)CC(=O)N5)c3)cc2C(F)(F)F)CC1 — remaining binding (CDK4 with cyclin D1; binding, competition with immobilised ligand; 1 µM): 79%
CN(C)c1nccc(-c2cnc3ncccn23)n1 — remaining binding (CDK4 with cyclin D3; binding; 1 µM): 48%
C[C@H](c1ccc(F)cc1)N(Cc1cccc(C(=O)O)c1)C(=O)c1cnc2ccccc2c1 — remaining binding (CDK4 with cyclin D1; cell-free assay, competition with immobilised ligand; 1 µM): 100%
c1cnn2ncc(-c3ccnc(N4CCC45COC5)n3)c2c1 — remaining binding (CDK4 with cyclin D1; binding; 1 µM): 81%
CC(C)(O)c1cncc(-c2nc3ccc(F)cc3n2C2CC2)c1 — remaining binding (CDK4 with cyclin D1; cell-free assay, competition with immobilised ligand; 1 µM): 100%
N[C@H]1CCN(c2nccc(-c3cnn4ncccc34)n2)C1 — remaining binding (CDK4; binding; 1 µM): 75%
Nc1ncc2c(n1)-c1c([nH]c3ccc(C#CC4CC4)cc13)CCCC2 — remaining binding (CDK4 with cyclin D3; binding, competition with immobilised ligand; 1 µM): 93%
O=C(c1ccc(Nc2ncc(Cl)c(-c3cc4ccccc4s3)n2)cc1)N1CCC(N2CCCC2)CC1 — remaining binding (CDK4; binding, competition with immobilised ligand; 1 µM): 21%
COc1cnc(Nc2cccc(S(N)(=O)=O)c2)nc1N1CCN(c2ccccc2)C(=O)C1 — remaining binding (CDK4; binding, competition with immobilised ligand; 1 µM): 99%
CN(C)c1ncc(F)c(-c2cnn3ncccc23)n1 — remaining binding (CDK4 with cyclin D3; binding; 1 µM): 91%
C[C@@H]1CN(c2cc(-c3nn(C)c4ccc(OC5(C)CC5)cc34)ncn2)C[C@H](C)O1 — remaining binding (CDK4 with cyclin D3; cell-free assay, competition with immobilised ligand; 1 µM): 71%
COc1cnc(Nc2cccc(S(N)(=O)=O)c2)nc1N1CCN(c2ccccc2)CC1 — remaining binding (CDK4 with cyclin D3; binding, competition with immobilised ligand; 1 µM): 93%
COc1cc(-c2cn(C3CCc4ccccc4N(CC(F)(F)F)C3=O)nn2)ccc1-n1ccc(C)n1 (stereo not shown) — remaining binding (CDK4; cell-free assay, competition with immobilised ligand; 1 µM): 53%
O=C(NCC1CCOCC1)c1n[nH]cc1NC(=O)c1c(F)cccc1F — remaining binding (CDK4 with cyclin D1; binding, competition with immobilised ligand; 1 µM): 47%
C[C@@H]1CCN(c2nccc(-c3cnn4ncccc34)n2)C1 — remaining binding (CDK4 with cyclin D1; binding; 1 µM): 88%
O=C(c1ccc(Nc2nccc(-c3cc4ccccc4s3)n2)cc1)N1CCC(N2CCCC2)CC1 — remaining binding (CDK4 with cyclin D1; binding, competition with immobilised ligand; 1 µM): 25%
Cc1nc(N2CC[C@@H](O)C2)ncc1-c1cc(C(F)(F)F)cc2[nH]ncc12 — remaining binding (CDK4; binding, competition with immobilised ligand; 1 µM): 63%
